These results are taken from ChEMBL document CHEMBL2396619, “Synthesis and neuroprotective effect of E-3,4-dihydroxy styryl aralkyl ketones derivatives against oxidative stress and inflammation” (Bioorg Med Chem Lett, 2013).

SMILES strings stand for the structures. Active and inactive are the calls of the source. The rule behind the calls is not given here. Bounds are passed on as bounds.

Series [1] is described as follows: Cytotoxicity against mouse BV2 cells assessed as cell viability at 50 uM after 24 hrs by MTT assay. The class given is cell-based, BV-2. Conditions: read-out: Activity. In outline: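 BV2 cells exposed to compounds at up to 50 µM for up to 24 h; viability determined by MTT assay.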
A general note: Formazan colour is commonly taken as a measure of viable cells.

A further series relates to PC-12. As to the kind of experiment: Neuroprotective activity in rat PC12 cells assessed as protection against H2O2-induced reduction of cell viability at 10 uM treated 3 hrs before H2O2 addition measured after 5 hrs by MTT assay. The format is functional, cell-based. The essentials: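 PC12 cells pretreated with compound at 10 µM for 3 h, then exposed to 500 µM H2O2 for 5 h. Viability measured by MTT and expressed as OD(treated)/OD(control) ×100%, with untreated cells (no compound, no H2O2) set to 100%. Mean ± SD, n = 3.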

In series [2] the test system is BV-2. Put plainly: Antineuroinflammatory activity in mouse BV2 cells assessed as reduction of LPS-induced nitric oxide production treated 3 hrs before LPS addition measured after 24 hrs by Griess assay. The class given is functional, cell-based. In outline: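 LPS-stimulated BV2 microglia; nitrite in culture supernatant measured by Griess assay: supernatant mixed with an equal amount of Griess reagent, incubated in the dark, absorbance read at 540 nm.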

Series [3] relates to Radical scavenging activity. Put plainly: Antioxidant activity assessed as DPPH free radical scavenging activity after 60 mins by spectrophotometry. The class given is functional.
Series [4] relates to Radical scavenging activity. Put plainly: Antioxidant activity assessed as DPPH free radical scavenging activity at 50 uM after 60 mins by spectrophotometry. The class given is functional. A general note: DPPH is a stable violet radical that fades when it is reduced.
The nature of series [5]: Ratio of caffeic acid phenethyl ester IC50 to compound IC50 for DPPH free radical scavenging activity.
Series [6] concerns BV-2. As to the kind of experiment: Ratio of caffeic acid phenethyl ester IC50 to compound IC50 for antineuroinflammatory activity in mouse BV2 cells assessed as reduction of LPS-induced nitric oxide production. The format is functional.

Regarding `COc1ccc(CCC(=O)/C=C/c2ccc(O)c(O)c2)c(OC)c1`, the viability at 24 h, 50 µM in series [1] was over 90%. Also, in the series with PC-12, the result was Active. The IC50 with BV-2 [2] amounted to 10.6 µM; in series [3], 14 µM.
Regarding `CC(=O)Oc1ccc(/C=C/C(=O)OCCc2ccccc2)cc1OC(C)=O`, the inhibition entry in series [4] is “inactive”.
Regarding `O=C(/C=C/c1ccc(O)c(O)c1)CCCc1ccccc1`, the viability at 24 h, 50 µM in series [1] is over 90%. Also, the outcome in the series with PC-12 was Active. Further, in series [5], the Ratio IC50 was determined as 1.3. Further, the IC50 with BV-2 [2] came to 6.4 µM; in series [3], 9.2 µM.
For the molecule `CC(=O)Oc1ccc(/C=C/C(=O)CCc2cccc(Cl)c2)cc1OC(C)=O`, the viability at 24 h, 50 µM in series [1] is over 90%. For the same molecule, in the series with PC-12, the result was Active. For the same molecule, the IC50 in the series on BV-2 [2] came out at 8.3 µM. In addition, the inhibition entry in series [4] is “inactive”.
In the case of `CC(=O)Oc1ccc(/C=C/C(=O)CCCCc2ccccc2)cc1OC(C)=O`, in the series with BV-2 [6], the “Ratio IC50” value is listed as 1.5. In series [1], the viability at 24 h, 50 µM was over 90%. In the series on PC-12, the outcome was Active. Besides, the IC50 with BV-2 [2] is 4.2 µM. The inhibition result in series [4] was “inactive”.
`CC(=O)Oc1ccc(/C=C/C(=O)CCc2ccccc2)cc1OC(C)=O`: in series [1], the viability at 24 h, 50 µM is over 90%. In the series with PC-12, the outcome was Active. In the series with BV-2 [2], the IC50 amounted to 12.3 µM. The inhibition entry in series [4] is “inactive”.
In the same order, the values of `COc1cc(CCC(=O)/C=C/c2ccc(OC(C)=O)c(OC(C)=O)c2)ccc1O` are over 90%, “Active”, 5.5 µM and “inactive”.
`COc1ccc(CCC(=O)/C=C/c2ccc(OC(C)=O)c(OC(C)=O)c2)c(OC)c1`: the viability at 24 h, 50 µM in series [1] was over 90%. In the series with PC-12, the outcome was Active. Also, in the series with BV-2 [2], the IC50 was 9.3 µM. For the same molecule, the inhibition entry in series [4] was “inactive”.
In the case of `COc1ccc(CCC(=O)/C=C/c2ccc(OC(C)=O)c(OC(C)=O)c2)cc1OC`, the viability at 24 h, 50 µM in series [1] was over 90%. In addition, the outcome in the series with PC-12 was Active. Further, in the series with BV-2 [2], the IC50 turned out to be 12.6 µM. In addition, the inhibition result in series [4] was “inactive”.
Consider `COc1cc(CCC(=O)/C=C/c2ccc(O)c(O)c2)ccc1O`, for which the viability at 24 h, 50 µM in series [1] is over 90%. Further, the result in the series on PC-12 was Active. Also, the IC50 in the series on BV-2 [2] was 6.3 µM; in series [3] it was 12.1 µM.
On to `COc1ccc(CCC(=O)/C=C/c2ccc(O)c(O)c2)cc1OC`, for which the viability at 24 h, 50 µM in series [1] is over 90%. In addition, the outcome in the series on PC-12 was Active. The IC50 with BV-2 [2] was 14.5 µM; in series [3], 13.2 µM.
As to `O=C(/C=C/c1ccc(O)c(O)c1)CCc1ccccc1`, the viability at 24 h, 50 µM in series [1] was over 90%. The result with PC-12 was Active. Moreover, the IC50 in the series on BV-2 [2] amounted to 14.1 µM; in series [3], 12.7 µM.
The like results for `O=C(/C=C/c1ccc(O)c(O)c1)CCc1cccc(Cl)c1` were, in that order, over 90%, “Active”, 10.3 µM and 11.1 µM.
For the molecule `O=C(/C=C/c1ccc(O)c(O)c1)CCCCc1ccccc1`, the viability at 24 h, 50 µM in series [1] was over 90%. Besides, in the series with PC-12, the result was Active. For the same molecule, the IC50 was 5.9 µM in the series with BV-2 [2] and 10.6 µM in series [3].
In the case of `CC(=O)Oc1ccc(/C=C/C(=O)CCCc2ccccc2)cc1OC(C)=O`, the viability at 24 h, 50 µM in series [1] was over 90%. The result with PC-12 was Active. In addition, the IC50 in the series with BV-2 [2] worked out at 5.3 µM. Moreover, the inhibition entry in series [4] was “inactive”.

As usually defined, the IC50 is the midpoint of a concentration-inhibition curve.
